Results from PMC8851646 (ACS Omega, 2022).
Values after ≈ are worked out from the molar mass of the structure shown. Read-outs that look alike come from different tables or passages of the source.

Columns and labels:
[1] = system: K. pneumoniae NB29017 co-cultured with T. pyriformis; test: T. pyriformis/K. pneumoniae; format: cell-based, Klebsiella pneumoniae; details: for activity in the Tp/Kp assay: manual pilot screens and D1 analog set
[2] = system: K. pneumoniae NB29017; test: Qualitative inhibition of mucoid appearance of colonies on solid LB agar; format: cell-based, Klebsiella pneumoniae; details: 4 fully mucoid, 0 nonmucoid, by eye
How it was run: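 Test compound dissolved in DMSO (12.8 mg/mL stock) and mixed into melted LB agar at 0–16 μg/mL final, then set in six-well plates. Mucoid wild-type NB29017 streaked for single colonies in each well. Plates incubated 18 h at 37 °C, then 2 h at 4 °C. Mucoid appearance scored by eye from 0 (none) to 4 (normal hypermucoid).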

[3] = Red blood cell hemolysis; format: cell-based, sheep; details: sheep, erythrocytes from defibrinated sheep blood, pH 7.5
[4] = Cytotoxicity in K562 cells; format: cell-based; details: human
[5] = system: Staphylococcus aureus; test: Antibacterial MIC, Gram-positive control; format: cell-based; details: read-out: MIC Sa
[6] = system: K. pneumoniae wbbM mutant (NB29018) co-cultured with T. pyriformis; test: Tp/Kp co-culture assay with cell surface-defective wbbM mutant; format: cell-based, Klebsiella pneumoniae; details: Tp threshold 4625–18,500 Tp/mL
[7] = read-out: IC50 Tp/Kp, Table 1, freshly dissolved powder, top concentration 20 μM
[8] = read-out: Tp/Kp IC50, Table 2, expressed as μg/mL for comparison to agar values

Structure (SMILES) | activity in the Tp/Kp assay [1] | qualitative score on solid medium ([2]; 1 μg/mL compound in agar) | qualitative score on solid medium ([2]; 2 μg/mL compound in agar) | qualitative score on solid medium ([2]; 4 μg/mL compound in agar) | qualitative score on solid medium ([2]; 8 μg/mL compound in agar) | qualitative score on solid medium ([2]; 16 μg/mL compound in agar) | hemolysis at 1 h [3] | IC50 [4] | IC50 [1, 7] | IC50 [1, 8] | MIC [5] | activity in the Tp/Kp wbbM assay [6]
O=C(O)c1ccccc1O [compound 10, OC(=O)c1ccccc1O] | active | – | – | – | – | – | – | – | – | – | – | –
CCOc1ccc2nc(NC(=O)c3cc(=O)c4ccc(C)cc4o3)sc2c1 [compound 65, CCOc4ccc3N=C(NC(=O)C2=CC(=O)c1ccc(C)cc1O2)Sc3c4] | – | 2 | 2 | 2 | 2 | 1 | 1.5% | > 168000 nM | 70 nM | 0.03 µg/mL | > 128 µg/mL | –
O=C(Nc1nnc(Cl)s1)c1ccco1 [compound 67, O=C(NC1=NN=C(Cl)S1)C2=CC=CO2] | – | 1 | 0 | 0 | 0 | 0 | 1.5% | > 557000 nM | 490 nM | 0.11 µg/mL | > 128 µg/mL | –
Cc1cccc(O)c1C(=O)O [compound 16, Cc1cccc(O)c1C(O)=O] | active | – | – | – | – | – | – | – | – | – | – | –
Oc1nc(S)nnc1-c1cccs1 [B1, OC1N=C(S)N=NC=1C2=CC=CS2] | active | – | – | – | – | – | – | – | – | – | – | –
COC1C(OC(C)=O)CC(=O)OC(C)CC2OC2/C=C/C(=O)C(C)CC(CC=O)C1OC1OC(C)C(OC2CC(C)(O)C(OC(=O)CC(C)C)C(C)O2)C(N(C)C)C1O (stereo not shown) [compound 186, COC4C(OC2OC(C)C(OC1CC(C)(O)C(OC(=O)CC(C)C)C(C)O1)C(C2O)N(C)C)C(CC=O)CC(C)C(=O)/C=C/C3OC3CC(C)OC(=O)CC4OC(C)=O] | – | – | – | – | – | – | – | 8540 nM | 5400 nM | – | 2 µg/mL (≈ 2.38 µM) | –
Cc1cc(C)c2c(=O)cc(C(=O)Nc3nc4ccc(F)cc4s3)oc2c1 [compound 68, Cc2cc(C)c1C(=O)C=C(Oc1c2)C(=O)NC4=Nc3ccc(F)cc3S4] | – | 3 | 3 | 1 | 1 | 1 | 2.2% | > 348000 nM | 910 nM | – | > 128 µg/mL | –
O=C(O)c1cc(Br)ccc1F [compound 166, OC(=O)c1cc(Br)ccc1F] | – | – | – | – | – | – | 2.5% | > 584000 nM | 1300 nM | – | > 128 µg/mL | –
CC12CC3(C)CC(C(=O)O)(C1)CC(C(=O)O)(C2)C3 [compound 73, CC12CC3(C)CC(C1)(CC(C2)(C3)C(O)=O)C(O)=O] | – | 4 | 3 | 3 | 3 | 2 | 2.8% | > 508000 nM | 1100 nM | – | > 128 µg/mL | –
COc1ccc(Br)c(/C=N/NC(=O)COc2ccc(-c3ccccc3)cc2)c1 [compound 69, COc3ccc(Br)c(/C=N/NC(=O)COc1ccc(cc1)c2ccccc2)c3] | – | 0 | 0 | 0 | 0 | 0 | 4.1% | > 291000 nM | 50 nM | – | > 128 µg/mL | –
O=C(/C=C/c1ccccc1)Nc1ccc(C(=O)Nc2nccs2)cc1 [compound 70, O=C(/C=C/c1ccccc1)Nc2ccc(cc2)C(=O)NC3=NC=CS3] | – | 3 | 1 | 0 | 0 | 0 | 17.6% | > 367000 nM | 1100 nM | – | > 128 µg/mL | –
COc1nc(SC)nnc1C [Di, COc1nc(nnc1C)SC] | inactive | – | – | – | – | – | – | – | – | – | – | –
CCCCNC(=O)NS(=O)(=O)c1cccs1 [compound 82, CCCCNC(=O)NS(=O)(=O)C1=CC=CS1] | – | 4 | 4 | 3 | 3 | 2 | 7.4% | > 489000 nM | 2580 nM | – | > 128 µg/mL | –
CCOc1ccc2nc(NC(=O)c3ccc4ncsc4c3)sc2c1 [compound 74, CCOc4ccc3N=C(NC(=O)c2ccc1N=CSc1c2)Sc3c4] | – | 2 | 0 | 0 | 0 | 0 | 26.9% | > 361000 nM | 370 nM | – | > 128 µg/mL | –
O=C(CCCN1CCC(O)(c2ccc(Br)cc2)CC1)c1ccc(F)cc1 [compound 185, OC2(CCN(CCCC(=O)c1ccc(F)cc1)CC2)c3ccc(Br)cc3] | – | – | – | – | – | – | 4.5% | 16500 nM | 850 nM | – | > 128 µg/mL | –
Cc1cc(O)c(C)c(O)c1C(=O)O [compound 9, Cc1cc(O)c(C)c(O)c1C(O)=O] | active | – | – | – | – | – | – | – | – | – | – | –
Cc1nnc(SCC(=O)Nc2ccc(Br)cc2)nc1O [compound 35, Cc1nnc(nc1O)SCC(=O)Nc2ccc(Br)cc2] | active | – | – | – | – | – | – | – | – | – | – | retained activity
Cc1nc(O)n2ncc(Br)c2n1 [compound 187, CC2=NC1=C(Br)C=NN1C(O)=N2] | – | – | – | – | – | – | 2.5% | > 559000 nM | 160 nM | – | > 128 µg/mL | –
Cc1nnc(-c2ccccc2)nc1O [compound 34, Cc1nnc(nc1O)c2ccccc2] | active | – | – | – | – | – | – | – | – | – | – | retained activity
CCOc1cccc(C(=O)Nc2ccc(-c3nc4ccccc4[nH]3)cc2)c1 [compound 79, CCOc1cccc(c1)C(=O)Nc2ccc(cc2)C4Nc3ccccc3N=4] | – | 2 | 2 | 2 | 2 | – | 40.6% | 341000 nM | 1330 nM | – | > 128 µg/mL | –
CCN(CC)/C(N)=N\c1ccc(NC(=O)c2ccc(C(=O)Nc3ccc(/N=C(\N)N(CC)CC)cc3)cc2)cc1 [compound 170, CCN(CC)/C(/N)=N/c1ccc(cc1)NC(=O)c2ccc(cc2)C(=O)Nc3ccc(cc3)\N=C(\N)/N(CC)CC] | – | – | – | – | – | – | 1.9% | 102000 nM | 2200 nM | – | 8 µg/mL (≈ 14.7 µM) | –
C=CC1(C)CC(OC(=O)CSc2ccc(N)cc2)C2(C)C(C)CCC3(CCC(=O)C32)C(C)C1O (stereo not shown) [compound 191, C=CC4(C)CC(OC(=O)CSc1ccc(N)cc1)C2(C)C(C)CCC3(CCC(=O)C23)C(C)C4O] | – | – | – | – | – | – | 2% | 35800 nM | 3220 nM | – | ≤ 0.06 µg/mL | –
O=[N+]([O-])c1cnc2ccc(Cl)cc2c1O [compound 182, [O-][N+](=O)c2cnc1ccc(Cl)cc1c2O] | – | – | – | – | – | – | 2.4% | 75400 nM | 420 nM | – | > 128 µg/mL | –
